This note sets out measurements from ChEMBL document CHEMBL4665666, “Discovery and characterization of trypanocidal cysteine protease inhibitors from the 'malaria box'” (Eur J Med Chem, 2019).

Molecules are shown by their SMILES.

The target in one test is Rhodesain (Trypanosoma brucei rhodesiense, UniProt Q95PM0). Description: Inhibition of recombinant Trypanosoma brucei rhodesain expressed in Pichia pastoris using Z-FR-AMC as substrate and measured at 12 sec interval for 5 mins without preincubation by fluorimetric analysis. A digest of the protocol:
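Rhodesain (1 nM) with Z-FR-AMC (2.5 µM) in 0.1 M sodium acetate pH 5.5, 0.01% Triton X-100, 1 mM β-mercaptoethanol, with or without 10 min enzyme-compound pre-incubation. Fluorescence read at 340/440 nm. IC50 by four-parameter nonlinear regression from at least six concentrations in triplicate, with at least two independent runs. Mean ± SEM reported.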

The next test concerns the target Cruzipain (Trypanosoma cruzi, UniProt P25779). Description: Competitive inhibition of recombinant Trypanosoma cruzi cruzain by Lineweaver-Burk plot analysis. A digest of the protocol: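 Cruzain (recombinant, 1 nM) in 0.1 M sodium acetate pH 5.5 with 0.01% Triton X-100 and 1 mM β-mercaptoethanol; Z-FR-AMC 2.5 µM, read at 340/440 nm every 12 s for 5 min, with or without 10 min enzyme–compound pre-incubation. […] For mechanism and Ki, 0.3–20.0 µM substrate and five inhibitor levels were used, with Lineweaver-Burk plots.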

What is called IC50 is the concentration at which inhibition is half-maximal. As a reminder, the Ki is a dissociation constant, usually derived from enzyme kinetics or from competition with a known ligand.

Chain of Cruzipain (P25779 whole entry): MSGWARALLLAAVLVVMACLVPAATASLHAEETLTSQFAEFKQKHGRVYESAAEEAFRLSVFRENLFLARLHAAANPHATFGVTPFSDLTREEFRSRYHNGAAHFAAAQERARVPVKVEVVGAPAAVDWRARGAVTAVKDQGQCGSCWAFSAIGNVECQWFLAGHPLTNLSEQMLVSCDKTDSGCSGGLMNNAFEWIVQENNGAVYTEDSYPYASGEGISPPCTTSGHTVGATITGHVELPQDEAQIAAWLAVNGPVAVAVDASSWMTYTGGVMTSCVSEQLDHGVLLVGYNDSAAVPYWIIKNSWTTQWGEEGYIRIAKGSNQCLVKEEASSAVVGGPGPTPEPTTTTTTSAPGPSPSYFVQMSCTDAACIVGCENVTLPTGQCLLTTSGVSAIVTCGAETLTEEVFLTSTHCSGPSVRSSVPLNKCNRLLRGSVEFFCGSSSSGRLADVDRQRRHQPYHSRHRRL
Chain of Rhodesain (Q95PM0 whole entry): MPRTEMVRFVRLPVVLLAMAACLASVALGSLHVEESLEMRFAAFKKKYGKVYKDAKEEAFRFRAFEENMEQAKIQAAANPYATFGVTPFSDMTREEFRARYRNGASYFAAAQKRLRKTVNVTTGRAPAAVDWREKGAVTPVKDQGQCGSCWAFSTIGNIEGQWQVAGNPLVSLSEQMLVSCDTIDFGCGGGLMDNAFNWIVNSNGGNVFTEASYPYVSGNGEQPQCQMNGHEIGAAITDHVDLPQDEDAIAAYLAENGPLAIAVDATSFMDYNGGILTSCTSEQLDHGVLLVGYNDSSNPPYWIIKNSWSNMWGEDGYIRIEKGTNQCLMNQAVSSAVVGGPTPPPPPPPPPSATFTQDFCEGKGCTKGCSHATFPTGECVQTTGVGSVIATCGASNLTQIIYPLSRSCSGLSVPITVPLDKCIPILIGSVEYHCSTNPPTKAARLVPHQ

Turning to `Cl.Cl.Clc1cc(Br)ccc1-c1ccc(CNCC2CCNCC2)o1`, the IC50 on Rhodesain was 53 µM. Further, the inhibition constant (Ki) at Cruzipain worked out at 3 µM.
